Laboratory results from ChEMBL document CHEMBL4627259, “Discovery of LY3325656: A GPR142 agonist suitable for clinical testing in human” (Bioorg Med Chem Lett, 2020).
Activity calls are given as the source filed them. The calls are words filed in the database; no cut-off is given here.

Tests used:
[1] = Oral bioavailability in dog at 5 mg/kg; assay type: ADME, organism-based, Canis lupus familiaris; conditions: in vivo
[2] = Drug metabolism in dog microsomes assessed as drug turnover at 20 uM measured after 30 mins by LCMS analysis; assay type: ADME, Canis lupus familiaris, Microsome; conditions: read-out: Drug metabolism
Summary of the method: (§1)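 High-throughput microsomal stability: compound at 20 uM incubated with mouse, rat, dog or human liver microsomes at 37 °C; percent parent remaining measured after 30 min and reported as % turnover.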

[3] = target: T1, Probable G-protein coupled receptor 142 (Homo sapiens, UniProt Q7Z601); experiment: Agonist activity at human GPR142 receptor expressed in HEK293 cells assessed as accumulation of inositol phosphate incubated for 1 hr followed by IP1-d2 addition by HTRF assay; assay type: functional, cell-based
T1 sequence (Q7Z601 whole entry): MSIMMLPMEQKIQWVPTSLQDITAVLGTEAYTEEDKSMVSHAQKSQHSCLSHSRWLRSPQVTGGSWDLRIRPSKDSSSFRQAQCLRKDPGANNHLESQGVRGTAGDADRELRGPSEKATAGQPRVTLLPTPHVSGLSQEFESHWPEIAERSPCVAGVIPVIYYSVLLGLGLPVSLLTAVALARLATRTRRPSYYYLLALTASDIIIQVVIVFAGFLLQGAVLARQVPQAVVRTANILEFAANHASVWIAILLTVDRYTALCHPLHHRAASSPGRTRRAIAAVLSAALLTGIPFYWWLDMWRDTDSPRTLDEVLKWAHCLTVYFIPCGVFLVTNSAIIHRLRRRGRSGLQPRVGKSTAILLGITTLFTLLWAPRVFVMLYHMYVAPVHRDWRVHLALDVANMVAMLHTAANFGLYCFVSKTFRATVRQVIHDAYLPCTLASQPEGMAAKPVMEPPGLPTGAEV
Summary of the method: (§2)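 HEK293 cells stably expressing human GPR142 (DMEM, 10% FBS, 800 ug/mL G418, 37 °C, 5% CO2), seeded 5000 cells/well and left 18 h to attach. Compounds added at 30 uM to 1 nM, 1 h incubation in HBSS (+Ca, +Mg), 0.1% BSA, 50 mM LiCl, 20 mM HEPES pH 7.2. IP-1 HTRF read-out: IP1-d2 then cryptate, 1 h at 25 °C, 665/620 nm ratio converted via IP-1 standard curve; EC50 by 4-parameter logistic fit.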

[4] = Volume of distribution at steady state in dog at 1 mg/kg, iv or 5 mg/kg, po; assay type: ADME, organism-based, Canis lupus familiaris; conditions: in vivo, read-out: Vdss
[5] = Clearance in rat at 1 mg/kg, iv or 10 mg/kg, po; assay type: ADME, organism-based; conditions: in vivo
[6] = Drug metabolism in human microsomes assessed as drug turnover at 20 uM measured after 30 mins by LCMS analysis; assay type: ADME, Microsome; conditions: read-out: Drug metabolism; summary of the method: as §1
[7] = Clearance in dog at 1 mg/kg, iv or 5 mg/kg, po; assay type: ADME, organism-based, Canis lupus familiaris; conditions: in vivo
[8] = target: T2, Probable G-protein coupled receptor 142 (Homo sapiens) (UniProt Q7Z601); experiment: Agonist activity at human GPR142 receptor expressed in HEK293 cells assessed as accumulation of inositol phosphate at 30 uM to 1 nM incubated for 1 hr followed by IP1-d2 addition by HTRF assay relative to control; assay type: functional, cell-based; summary of the method: as §2
T2 sequence (whole entry): T1 sequence (Q7Z601 whole entry)

[9] = target: CYP3A4 (Homo sapiens, UniProt P08684); experiment: Inhibition of CYP3A4 (unknown origin) at 10 uM relative to control; assay type: ADME
CYP3A4, sequence (P08684 whole entry): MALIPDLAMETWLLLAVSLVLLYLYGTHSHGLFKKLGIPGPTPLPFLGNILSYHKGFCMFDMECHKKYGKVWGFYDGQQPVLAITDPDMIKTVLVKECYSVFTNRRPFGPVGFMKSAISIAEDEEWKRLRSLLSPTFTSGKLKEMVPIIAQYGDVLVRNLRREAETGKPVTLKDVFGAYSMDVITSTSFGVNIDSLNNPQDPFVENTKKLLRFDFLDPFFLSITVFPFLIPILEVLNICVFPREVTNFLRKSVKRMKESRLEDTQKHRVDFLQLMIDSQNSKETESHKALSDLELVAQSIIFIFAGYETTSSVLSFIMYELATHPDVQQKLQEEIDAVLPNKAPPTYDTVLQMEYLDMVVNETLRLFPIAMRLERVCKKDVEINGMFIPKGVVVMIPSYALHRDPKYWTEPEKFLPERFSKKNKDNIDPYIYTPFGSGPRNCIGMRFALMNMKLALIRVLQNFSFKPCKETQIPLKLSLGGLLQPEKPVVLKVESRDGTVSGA

[10] = Drug metabolism in mouse microsomes assessed as drug turnover at 20 uM measured after 30 mins by LCMS analysis; assay type: ADME, Microsome; conditions: read-out: Drug metabolism; summary of the method: as §1
[11] = target: CYP2C9 (Homo sapiens, UniProt P11712); experiment: Inhibition of CYP2C9 (unknown origin) at 10 uM relative to control; assay type: ADME
CYP2C9, sequence (P11712 whole entry): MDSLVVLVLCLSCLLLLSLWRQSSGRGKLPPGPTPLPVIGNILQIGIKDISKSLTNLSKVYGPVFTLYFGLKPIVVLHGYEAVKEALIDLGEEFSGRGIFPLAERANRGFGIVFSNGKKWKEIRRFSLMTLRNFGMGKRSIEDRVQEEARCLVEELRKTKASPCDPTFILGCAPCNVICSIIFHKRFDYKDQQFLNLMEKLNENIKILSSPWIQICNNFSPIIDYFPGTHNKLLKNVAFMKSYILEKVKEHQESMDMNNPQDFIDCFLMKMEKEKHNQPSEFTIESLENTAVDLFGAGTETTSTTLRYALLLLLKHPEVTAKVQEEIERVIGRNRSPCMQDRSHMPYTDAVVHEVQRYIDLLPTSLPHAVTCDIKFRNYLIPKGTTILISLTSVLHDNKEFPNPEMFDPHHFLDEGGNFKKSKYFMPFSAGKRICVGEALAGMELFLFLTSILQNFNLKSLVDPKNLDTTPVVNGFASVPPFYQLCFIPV

[12] = Drug metabolism in rat microsomes assessed as drug turnover at 20 uM measured after 30 mins by LCMS analysis; assay type: ADME, Microsome; conditions: read-out: Drug metabolism; summary of the method: as §1
[13] = Oral bioavailability in rat at 10 mg/kg; assay type: ADME, organism-based; conditions: in vivo
[14] = target: CYP2D6 (Homo sapiens, UniProt P10635); experiment: Inhibition of CYP2D6 (unknown origin) at 10 uM relative to control; assay type: ADME
CYP2D6, sequence (P10635 whole entry): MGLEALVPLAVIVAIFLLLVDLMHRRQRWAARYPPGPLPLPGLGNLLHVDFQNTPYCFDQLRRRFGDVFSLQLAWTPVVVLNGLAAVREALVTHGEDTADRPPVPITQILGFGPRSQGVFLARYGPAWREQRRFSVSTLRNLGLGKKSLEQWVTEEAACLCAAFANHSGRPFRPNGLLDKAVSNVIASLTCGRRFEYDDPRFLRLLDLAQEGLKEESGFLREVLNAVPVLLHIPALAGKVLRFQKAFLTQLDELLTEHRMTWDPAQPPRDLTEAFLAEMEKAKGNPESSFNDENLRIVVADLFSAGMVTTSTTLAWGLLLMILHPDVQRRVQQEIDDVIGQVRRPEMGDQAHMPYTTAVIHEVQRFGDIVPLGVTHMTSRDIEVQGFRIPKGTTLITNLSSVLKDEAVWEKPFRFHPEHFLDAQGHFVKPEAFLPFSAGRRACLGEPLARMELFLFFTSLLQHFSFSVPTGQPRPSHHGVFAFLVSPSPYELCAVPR

[15] = Volume of distribution at steady state in rat at 1 mg/kg, iv or 10 mg/kg, po; assay type: ADME, organism-based; conditions: in vivo, read-out: Vdss
[16] = tested on: Mus musculus; experiment: Hypoglycemic activity in po dosed lean C57BL/6J mouse assessed as reduction in glucose level administered 30 mins prior to glucose challenge measured for 60 mins by IPGTT; assay type: functional, organism-based
Summary of the method: (§3)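 IPGTT in male C57BL/6 mice, lean or diet-induced obese; compound given orally 30 min before intraperitoneal glucose load; blood glucose followed over time. Mean ± SEM, n=5 per group, compared with vehicle (p<0.05, 0.01, 0.001).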

[17] = tested on: Mus musculus; experiment: Hypoglycemic activity in lean C57BL/6J mouse assessed as reduction in glucose level at 0.3 mg/kg, po administered 30 mins prior to glucose challenge measured for 60 mins by IPGTT; assay type: functional; summary of the method: as §3
[18] = tested on: Mus musculus; experiment: Hypoglycemic activity in lean C57BL/6J mouse assessed as reduction in glucose level at 0.01 mg/kg, po administered 30 mins prior to glucose challenge measured for 60 mins by IPGTT; assay type: functional; summary of the method: as §3
[19] = tested on: Mus musculus; experiment: Hypoglycemic activity in lean C57BL/6J mouse assessed as reduction in glucose level at 0.1 mg/kg, po administered 30 mins prior to glucose challenge measured for 60 mins by IPGTT; assay type: functional; summary of the method: as §3
[20] = tested on: Mus musculus; experiment: Hypoglycemic activity in diet-induced obese C57BL/6J mouse assessed as reduction in glucose level at 15 mg/kg, po co-administered with 5 mg/kg DPP-4 inhibitor, sitagliptin 30 mins prior to glucose challenge measured after 120 mins by IPGTT; assay type: functional, organism-based; summary of the method: as §3
[21] = tested on: Mus musculus; experiment: Hypoglycemic activity in lean C57BL/6J mouse assessed as reduction in glucose level at 10 mg/kg, po administered 30 mins prior to glucose challenge measured for 60 mins by IPGTT; assay type: functional; summary of the method: as §3
[22] = Hypoglycemic activity in mouse pancreatic islets assessed as increase in glucose-dependent insulin secretion at 10 uM relative to control; assay type: functional, Pancreatic islet
Summary of the method: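 Isolated mouse pancreatic islets; glucose-dependent insulin secretion measured at 2.8 mM and 11.1 mM glucose with compound at 10 uM.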

[23] = tested on: Mus musculus; experiment: Hypoglycemic activity in lean C57BL/6J mouse assessed as reduction in glucose level at 1 mg/kg, po administered 30 mins prior to glucose challenge measured for 60 mins by IPGTT; assay type: functional; summary of the method: as §3
[24] = Dissociation constant, pKa of compound; assay type: physicochemical
[25] = tested on: Mus musculus; experiment: Hypoglycemic activity in lean C57BL/6J mouse assessed as reduction in glucose level at 0.03 mg/kg, po administered 30 mins prior to glucose challenge measured for 60 mins by IPGTT; assay type: functional; summary of the method: as §3
[26] = Fractional renal clearance in dog at 1 mg/kg, iv or 5 mg/kg, po; assay type: ADME, organism-based, Canis lupus familiaris; conditions: in vivo
[27] = tested on: Mus musculus; experiment: Hypoglycemic activity in diet-induced obese C57BL/6J mouse assessed as increase in plasma insulin secretion at 10 mg/kg, po administered 30 mins prior to glucose challenge measured after 15 mins by IPGTT; assay type: functional, organism-based; conditions: 15 mg/kg, in the assay text read “15 mg/kg” for “10 mg/kg”
Summary of the method: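 IPGTT in male diet-induced obese mice; compound given orally 30 min before intraperitoneal glucose; plasma insulin measured. Mean ± SEM, n=5 per group, versus vehicle.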

[28] = tested on: Mus musculus; experiment: Hypoglycemic activity in diet-induced obese C57BL/6J mouse assessed as reduction in glucose level at 15 mg/kg, po administered 30 mins prior to glucose challenge measured for 120 mins by IPGTT; assay type: functional, organism-based; summary of the method: as §3
[29] = tested on: Mus musculus; experiment: Hypoglycemic activity in diet-induced obese C57BL/6J mouse assessed as increase in insulin secretion at 15 mg/kg, po co-administered with 5 mg/kg DPP-4 inhibitor, sitagliptin 30 mins prior to glucose challenge measured after 15 mins by IPGTT; assay type: functional, organism-based
[30] = Solubility of compound at pH 2 to 7.5; assay type: physicochemical; conditions: buffer
[31] = target: Cytochrome P450 2C9 (Homo sapiens, UniProt P11712); experiment: Induction of CYP2C9 (unknown origin) at 10 uM; assay type: ADME
Cytochrome P450 2C9, sequence (P11712 whole entry): as the sequence (P11712 whole entry) above

[32] = target: Cytochrome P450 2D6 (Homo sapiens, UniProt P10635); experiment: Induction of CYP2D6 (unknown origin) at 10 uM; assay type: ADME
Cytochrome P450 2D6, sequence (P10635 whole entry): as the sequence (P10635 whole entry) above

[33] = Toxicity in dog assessed as NOAEL administered as repeated dose for 1 month; design: species or system Canis lupus familiaris; conditions: in vivo
[34] = Toxicity in rat assessed as NOAEL administered as repeated dose for 1 month; conditions: in vivo
[35] = target: Cytochrome P450 3A4 (Homo sapiens, UniProt P08684); experiment: Induction of CYP3A4 (unknown origin) at 10 uM; assay type: ADME
Cytochrome P450 3A4, sequence (P08684 whole entry): as the sequence (P08684 whole entry) above

[36] = Permeability of compound; assay type: ADME; conditions: not told

bioavailability [1] [%] | metabolised at 0.5 h, 20 µM [2] [%] | EC50 [3] [nM] | Vd [4] [L/kg] | clearance [5] [mL/min/kg] | metabolised at 0.5 h, 20 µM [6] [%] | clearance [7] [mL/min/kg] | Emax [8] [%] | inhibition at 10 µM [9] [%] | metabolised at 0.5 h, 20 µM [10] [%] | inhibition at 10 µM [11] [%] | metabolised at 0.5 h, 20 µM [12] [%] | bioavailability [13] [%] | inhibition at 10 µM [14] [%] | Vd [15] [L/kg] | pKa [24] | CL [26] [%] | Compound | other results
86 | 33 | 14 | 0.9 | 40.1 | 26 | 8.8 | 111 | 3.3 | 39 | 0 | 55 | 29 | 0 | 1 | – | – | Cc1ncn(C)c1-c1nnc([C@H]2CCC[C@@H](N(C)C(=O)c3cccc(Cl)c3)C2)[nH]1 | –
66 | 28 | 30 | 1.2 | 49.6 | 32 | 17.6 | 104 | 6.1 | 89 | 14 | 41 | 28 | 0 | 1.3 | 6.9 | 20 | Cc1ncn(C)c1NC(=O)[C@H]1CCC[C@@H](N(C)C(=O)c2cccc(C(F)(F)F)c2)C1 | Activity [16]: Dose-dependent effect; inhibition in vivo at 0.3 mg/kg [17]: 27%; inhibition in vivo at 0.01 mg/kg [18]: 9%; inhibition in vivo at 0.1 mg/kg [19]: 12%; Activity [20]: Active; inhibition in vivo at 10 mg/kg [21]: 47%; fold change (FC) [22]: 1.4; inhibition in vivo at 1 mg/kg [23]: 34%; inhibition in vivo at 0.03 mg/kg [25]: 11%; Activity [27]: Active; Activity [28]: Active; Activity [29]: Active
– | 66 | 52 | – | – | 72 | – | 118 | – | 97 | – | 88 | – | – | – | – | – | Cc1ncn(CC2CC2)c1NC(=O)[C@H]1CCC[C@@H](N(C)C(=O)c2cccc(C(F)(F)F)c2)C1 | –
78 | 13 | 43 | 1.3 | 22.1 | 14 | 8.4 | – | 22 | 22 | 11 | 14 | 63 | 16 | 1.1 | 5.9 | < 5 | Cc1ncn(C)c1-c1nnc([C@@H]2C[C@H](N(C)C(=O)c3cccc(C(F)(F)F)c3)CCO2)[nH]1 | solubility [30]: > 2000 µg/mL; Activity [31]: Not Active; Activity [32]: Not Active; NOAEL at 1 month [33]: 180 mg/kg; NOAEL at 1 month [34]: 200 mg/kg; Activity [35]: Not Active; Papp [36]: 13.5 ×10⁻⁶ cm/s
– | 19 | 51 | – | – | 38 | – | 97 | – | 67 | – | 63 | – | – | – | – | – | Cc1ncn(CCN2CCOCC2)c1NC(=O)[C@H]1CCC[C@@H](N(C)C(=O)c2cccc(C(F)(F)F)c2)C1 | –
